Measured values published in ChEMBL document CHEMBL4041525, “Newly Designed Quinolinol Inhibitors Mitigate the Effects of Botulinum Neurotoxin A in Enzymatic, Cell-Based, and ex Vivo Assays” (J Med Chem, 2017).
The source made the active and inactive calls. The rule behind the calls is not given here.

What was measured:
[1] = molecular target: Botulinum neurotoxin type A (Clostridium botulinum) (UniProt P0DPI0); assay: Inhibition of BoNT/A induced paralysis in intoxicated CD1 mouse hemidiaphragm muscles assessed as increase in half paralysis time at 20 uM pretreated for 1 hr followed by intoxication
Sequence of Botulinum neurotoxin type A (Clostridium botulinum) (P0DPI0 2-448 limits assumed): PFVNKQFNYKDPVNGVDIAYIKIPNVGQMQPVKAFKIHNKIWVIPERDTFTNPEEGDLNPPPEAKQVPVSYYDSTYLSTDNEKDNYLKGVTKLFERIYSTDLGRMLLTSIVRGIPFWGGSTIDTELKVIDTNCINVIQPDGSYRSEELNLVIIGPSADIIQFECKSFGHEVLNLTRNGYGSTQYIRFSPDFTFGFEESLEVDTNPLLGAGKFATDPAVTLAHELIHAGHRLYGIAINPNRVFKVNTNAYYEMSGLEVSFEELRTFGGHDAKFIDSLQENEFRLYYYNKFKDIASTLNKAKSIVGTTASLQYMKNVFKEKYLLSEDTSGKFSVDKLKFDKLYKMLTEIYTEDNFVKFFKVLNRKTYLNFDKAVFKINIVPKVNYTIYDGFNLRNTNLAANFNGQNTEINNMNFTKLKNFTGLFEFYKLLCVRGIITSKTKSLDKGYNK

[2] = molecular target: Botulinum neurotoxin type A (Clostridium botulinum) (UniProt P0DPI0); assay: Inhibition of BoNT/A light chain mediated proteolysis of CFP and YFP tagged full-length SNAP-25 expressed in BoCells at 25 uM after 20 hrs by fluorescence assay
[3] = molecular target: T1, Botulinum neurotoxin type A (Clostridium botulinum, UniProt P0DPI0); assay: Inhibition of protease activity of recombinant Clostridium botulinum BoNT/A light chain (425 amino acids) using SNAP-25 as substrate preincubated for 20 followed by substrate addition measured for 25 mins by FRET analysis
T1 sequence (P0DPI0 2-448 limits assumed): as above
In short: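 Compound (from 50X DMSO stock) preincubated 20 min with recombinant 425-aa BoNT/A LC (56 nM working solution) in 40 mM HEPES, 0.1% Triton X-100, pH 7.4. SNAPtide FRET substrate (6 µM solution) then added and read for 25 min at ex 490/em 523 nm. V0 taken from linear slopes, in duplicate at ≥4 inhibitor dilutions, normalized to DMSO. IC50 from Hill-equation fit.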

[4] = molecular target: T1, Botulinum neurotoxin type A; assay: Uncompetitive inhibition of recombinant Clostridium botulinum BoNT/A light chain (425 amino acids) using SNAP-25 as substrate preincubated for 20 followed by substrate addition measured for 25 mins by Lineweaver-Burk plot analysis
[5] = molecular target: Botulinum neurotoxin type A (Clostridium botulinum) (UniProt P0DPI0); conditions: 12.5 uM

## Oc1c(C(Nc2ccccn2)c2ccccc2)ccc2cccnc12 (stereo not drawn)
[1]
  inhibition: inactive
[2]
  inhibition: inactive

## CNc1ccc2c(S(=O)(=O)N3CCc4c(Cl)cccc43)ccc(O)c2n1
[3]
  IC50: 37.6 µM

## O=S(=O)(Nc1cccc(Cl)c1)c1ccc(O)c2ncccc12
[3]
  IC50: 7.32 µM

## CCNc1ccc2c(S(=O)(=O)N3CCc4c(Cl)cccc43)ccc(O)c2n1
[3]
  IC50: 28.6 µM

## O=S(=O)(c1ccc(O)c2ncccc12)N1CCc2c(Cl)cccc21
[4]
  Ki: 2.03 µM
[3]
  IC50: 3.66 µM
[1]
  inhibition: Active
[2]
  inhibition: Active

## CNNc1ccc2c(S(=O)(=O)N3CCc4c(Cl)cccc43)ccc(O)c2n1
[5]
  inhibition: Active
[3]
  IC50: 3.26 µM
[1]
  inhibition: Active
[2]
  inhibition: Active

## O=S(=O)(c1ccc(O)c2ncccc12)N1CCc2ccc(Cl)cc21
[3]
  IC50: 12.8 µM

## CC(=O)NNc1ccc2c(S(=O)(=O)N3CCc4c(Cl)cccc43)ccc(O)c2n1
[3]
  IC50: 5.39 µM
[1]
  inhibition: Active
[2]
  inhibition: inactive

## O=S(=O)(Nc1ccccc1)c1ccc(O)c2ncccc12
[3]
  IC50: 12.7 µM

## NNc1ccc2c(S(=O)(=O)N3CCc4c(Cl)cccc43)ccc(O)c2n1
[4]
  Ki: 0.895 µM
[3]
  IC50: 1.55 µM
[1]
  inhibition: Active
[2]
  inhibition: inactive

## Nc1ccc2c(S(=O)(=O)N3CCc4c(Cl)cccc43)ccc(O)c2n1
[3]
  IC50: 3.36 µM
[1]
  inhibition: Active
[2]
  inhibition: Active

## O=S(=O)(c1ccc(O)c2ncccc12)N1CCCCC1
[3]
  IC50: 18.3 µM

## CN(c1cccc(Cl)c1)S(=O)(=O)c1ccc(O)c2ncccc12
[3]
  IC50: 4.28 µM

## CN(c1ccccc1)S(=O)(=O)c1ccc(O)c2ncccc12
[3]
  IC50: 7.19 µM
